Screening data deposited in PubChem by Broad Institute.
KDM4C inh = inhibitors of human demethylase GASC-1 KDM4C; inhibition, % at 12.5 µM; AID 720574; 96,000 compounds, 0.15% hits; GST-KDM4C 2-372, H3K9me3 peptide, LANCE TR-FRET;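 active = mean replicate inhibition above about 25%, with at least 55% of replicates also reaching it, limit read from the data, passing the limit was not always enough; inconclusive = only one of those two conditions met; inactive = neither condition met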
Target sequence (Q9H3R0 2-372 limits assumed): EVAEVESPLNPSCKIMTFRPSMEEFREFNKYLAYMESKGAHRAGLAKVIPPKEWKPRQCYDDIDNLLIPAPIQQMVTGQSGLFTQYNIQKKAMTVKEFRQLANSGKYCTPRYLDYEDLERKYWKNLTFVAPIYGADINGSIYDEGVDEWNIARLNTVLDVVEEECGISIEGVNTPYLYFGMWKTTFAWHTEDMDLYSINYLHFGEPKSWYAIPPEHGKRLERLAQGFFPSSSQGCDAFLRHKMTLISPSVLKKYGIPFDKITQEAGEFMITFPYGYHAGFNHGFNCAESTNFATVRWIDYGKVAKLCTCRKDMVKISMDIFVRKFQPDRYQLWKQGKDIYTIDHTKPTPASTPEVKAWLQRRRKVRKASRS
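Material: GST-tagged GASC-1 (JMJD2C) catalytic fragment, aa 2-372 / Quantity: enzyme final amount 10 nM / Medium: HEPES buffer, pH 7.5, plus ascorbate / Doses: one test concentration per compound / Incubation: 30 min reaction, 60 min detection, RT / Measured by: LANCE TR-FRET / Read-out: inhibition from TR-FRET ratio decrease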
IDH1 mut inh = inhibitors of human IDH1 R132H; IDH1 R132H reductase, diaphorase/resazurin fluorescence, 60 min; 70,000 compounds, 0.18% hits; AID 624101; inhibition, % at 10 µM; O75874; in the data active = inhibition above about 34%; inconclusive = no clear call, values can overlap the other calls; inactive = below about 11%
Target sequence (O75874 whole entry R132H): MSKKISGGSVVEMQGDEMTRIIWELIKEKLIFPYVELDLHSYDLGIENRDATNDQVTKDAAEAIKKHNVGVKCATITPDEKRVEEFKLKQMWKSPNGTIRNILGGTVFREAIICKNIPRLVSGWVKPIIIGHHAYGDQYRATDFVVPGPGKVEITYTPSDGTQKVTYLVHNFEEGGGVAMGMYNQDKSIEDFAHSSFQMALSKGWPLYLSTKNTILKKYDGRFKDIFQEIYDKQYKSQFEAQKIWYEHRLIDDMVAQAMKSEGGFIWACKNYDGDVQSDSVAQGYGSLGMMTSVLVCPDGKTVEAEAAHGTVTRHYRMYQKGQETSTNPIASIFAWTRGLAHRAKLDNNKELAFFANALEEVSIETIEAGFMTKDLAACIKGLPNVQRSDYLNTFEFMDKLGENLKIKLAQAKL
Pf Dd2 inh = P. falciparum Dd2 growth inhibition; SYBR Green, 72 h; hits give low values; activity change, % at 10 µM; 94,000 compounds, 2.3% hits; in the data active = activity change below about -80%; inconclusive = no clear call, values can overlap the other calls
T cruzi growth-1 = T. cruzi proliferation inhibition; T. cruzi beta-gal in NIH3T3, GalScreen luminescence, 90 h; inhibition, % at 8.34 µM; 77,000 compounds, 5.9% hits;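 active = mean inhibition above about 93%, with at least 55% of replicates each passing it, limit read from the data, passing the limit was not always enough; inconclusive = only one of those two conditions holds; inactive = neither condition holds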
T cruzi growth-2 = Trypanosoma cruzi proliferation inhibition; shares compounds with T cruzi growth-1; T. cruzi beta-gal in NIH3T3, GalScreen luminescence, 90 h; inhibition, % at 8.35 µM; 5,600 compounds, 72% hits;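 active = mean replicate inhibition above about 95% and at least 55% of replicates individually reaching it, limit read from the data; inconclusive = only one of the two criteria is met; inactive = neither criterion is met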
T cruzi growth-3 = inhibitors of T. cruzi proliferation; shares compounds with T cruzi growth-1; T. cruzi beta-gal in NIH3T3, GalScreen luminescence, 90 h; inhibition, % at 2.09 µM; 5,600 compounds, 21% hits; AID 651740;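 active = mean inhibition above about 95%, with at least 55% of replicates also reaching it, limit read from the data; inconclusive = meets just one of the two conditions; inactive = meets neither condition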
3T3 cytotox = NIH/3T3 (mouse) viability loss; 5,600 compounds, 14% hits; AID 651742; NIH/3T3 viability, CellTiter-Glo ATP luminescence, 90 h; shares compounds with T cruzi growth-1; cytotoxicity (signal decrease), % at 8.35 µM;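 active = mean signal decrease across replicates above about 35% based on untreated-well scatter, with enough replicates individually passing, limit read from the data; inconclusive = no rule stated though some were filed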
NIH3T3 tox 2 = NIH/3T3 (mouse) viability loss; shares compounds with T cruzi growth-1; NIH/3T3 viability, CellTiter-Glo ATP luminescence, 90 h; inhibition, % at 24.9 µM; 5,600 compounds, 56% hits;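 active = mean loss of cell viability signal at or above a set limit, and enough replicates individually reaching it; inconclusive = meets only the mean limit or only the replicate share; inactive = meets neither condition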
Large screens that a line does not name were inactive (follow-up assays come after a bar, where shown). The list is not random: actives were taken first. Their share in the collection is about 5.8%.

CC=Cc1ccc2n(c1=O)C[C@H]1[C@H](CO)[C@@H](C(=O)NCc3ccccn3)[C@@H]2N1C (mixture of isomers)	T cruzi growth-1 active (no result: IDH1 mut inh, Pf Dd2 inh) | T cruzi growth-2 inactive | T cruzi growth-3 inactive | 3T3 cytotox inactive | NIH3T3 tox 2 inactive
O=C(C1CCC1)N1CCCCN2[C@@H](CO)[C@@H](c3ccc(C#CC4(O)CCCC4)cc3)[C@@H]2C1	T cruzi growth-1 inconclusive (no result: IDH1 mut inh) | T cruzi growth-2 inactive | T cruzi growth-3 inactive | 3T3 cytotox inactive | NIH3T3 tox 2 inactive
C[C@@H]1CN([C@H](C)CO)S(=O)(=O)c2ccc(C#Cc3ccncc3)cc2O[C@H]1CN(C)C(=O)Nc1ccc2c(c1)OCO2	none (no result: IDH1 mut inh)
O=C(Nc1ccccc1F)N[C@H]1CC[C@H](CCNC(=O)C2CC2)O[C@H]1CO	none (no result: Pf Dd2 inh, T cruzi growth-1)
C[C@H]1CCCCO[C@@H](CN(C)S(=O)(=O)c2ccc(F)cc2)[C@@H](C)CN([C@@H](C)CO)C(=O)c2cc(NS(=O)(=O)c3ccc(F)cc3)ccc2O1	T cruzi growth-1 119 | T cruzi growth-2 105 | T cruzi growth-3 inactive | 3T3 cytotox inactive | NIH3T3 tox 2 inactive
C[C@H](CO)N1C[C@H](C)[C@@H](CN(C)CC2CCCCC2)Oc2c(NS(=O)(=O)c3cn(C)cn3)cccc2C1=O	T cruzi growth-1 103 (no result: IDH1 mut inh) | T cruzi growth-2 inactive | T cruzi growth-3 inactive | 3T3 cytotox inactive | NIH3T3 tox 2 inactive
CO[C@H]1CN(C)C(=O)c2ccc(NS(=O)(=O)c3cccc(F)c3)cc2OC[C@@H](C)N(Cc2cc(F)ccc2F)C[C@@H]1C	none (no result: T cruzi growth-1)
CCC(=O)N1CC[C@@H]2[C@H]1c1cc(-c3ccc(F)cc3)ccc1N(C)[C@H]2CO	T cruzi growth-1 106 (no result: IDH1 mut inh) | T cruzi growth-2 100 | T cruzi growth-3 inactive | 3T3 cytotox inactive | NIH3T3 tox 2 inactive
O=C(C1CCCC1)N1CCCCN2[C@@H](CO)[C@H](c3ccc(C#CC4(O)CCCC4)cc3)[C@@H]2C1	T cruzi growth-1 inconclusive (no result: KDM4C inh, IDH1 mut inh) | T cruzi growth-2 97.7 | T cruzi growth-3 inactive | 3T3 cytotox inactive | NIH3T3 tox 2 43.8
Cc1ccc(S(=O)(=O)N(C)C[C@@H]2OCCCC[C@H](C)Oc3ccc(NC(=O)Nc4c(C)noc4C)cc3C(=O)N([C@@H](C)CO)C[C@@H]2C)cc1	none
CO[C@@H]1CN(C)C(=O)c2cc(NC(=O)Nc3c(C)noc3C)ccc2OC[C@@H](C)N(C(=O)Nc2cccc(Cl)c2)C[C@H]1C	none (no result: Pf Dd2 inh)
C[C@H]1CN([C@@H](C)CO)C(=O)c2cc(C#Cc3ccc(F)cc3)cnc2O[C@H]1CN(C)S(C)(=O)=O	none
COc1ccccc1C#Cc1ccc2c(c1)O[C@H](CN(C)Cc1ccccc1)[C@H](C)CN([C@@H](C)CO)S2(=O)=O	T cruzi growth-1 123 | T cruzi growth-2 105 | T cruzi growth-3 115 | 3T3 cytotox inactive | NIH3T3 tox 2 inactive
C[C@H](CO)N1C[C@H](C)[C@@H](CN(C)C(=O)CN(C)C)Oc2cc(C#Cc3ccccc3)ccc2S1(=O)=O	Pf Dd2 inh -83.1, T cruzi growth-1 inconclusive | T cruzi growth-2 104.8 | T cruzi growth-3 inactive | 3T3 cytotox inactive | NIH3T3 tox 2 103.7
C[C@H](CO)N1C[C@H](C)[C@H](CN(C)C(=O)Nc2cc(F)ccc2F)Oc2cc(C#CC3CCCC3)ccc2S1(=O)=O	none (no result: T cruzi growth-1)
O=C(C[C@@H]1C[C@H]2c3cc(NC(=O)Nc4ccccc4F)ccc3O[C@H]2[C@H](CO)O1)NCc1ccc(Oc2ccccc2)cc1	T cruzi growth-1 106.5 | T cruzi growth-2 inactive | T cruzi growth-3 inactive | 3T3 cytotox inactive | NIH3T3 tox 2 78.1
CC(C)NC(=O)N(C)C[C@H]1Oc2c(NC(=O)Nc3ccc(C(F)(F)F)cc3)cccc2C(=O)N([C@@H](C)CO)C[C@@H]1C	T cruzi growth-1 inconclusive (no result: IDH1 mut inh) | T cruzi growth-2 inactive | T cruzi growth-3 inactive | 3T3 cytotox inactive | NIH3T3 tox 2 57
CN1[C@@H]2c3ccc(-c4cncnc4)c(=O)n3C[C@@H]2[C@@H](CO)[C@@H]1C(=O)NC1Cc2ccccc2C1	T cruzi growth-1 active (no result: IDH1 mut inh, Pf Dd2 inh) | T cruzi growth-2 inactive | T cruzi growth-3 inactive | 3T3 cytotox inactive | NIH3T3 tox 2 inactive
O=C(C[C@@H]1CC[C@@H]2[C@H](COC[C@@H](O)CN2Cc2cc(F)ccc2F)O1)N[C@H]1CCN(Cc2ccccc2)C1	none (no result: IDH1 mut inh)
N#Cc1cccc(-c2ccc3c(c2)[C@H]2[C@H](CCN2Cc2ccc4c(c2)OCO4)[C@H](CO)N3)c1	none (no result: IDH1 mut inh)
CN1CCN(C(=O)[C@H]2[C@H](CO)[C@H]3Cn4c(cccc4=O)[C@@H]2N3Cc2ccncc2)CC1	T cruzi growth-1 active (no result: IDH1 mut inh, Pf Dd2 inh) | T cruzi growth-2 inactive | T cruzi growth-3 inactive | 3T3 cytotox inactive | NIH3T3 tox 2 inactive
Cc1noc(C)c1S(=O)(=O)N(C)C[C@@H]1OCCCC[C@@H](C)Oc2ccc(NC(=O)Nc3ccc(C(F)(F)F)cc3)cc2C(=O)N([C@H](C)CO)C[C@@H]1C	none (no result: IDH1 mut inh)
C[C@H]1CN([C@@H](C)CO)S(=O)(=O)c2ccc(C3=CCCC3)cc2O[C@H]1CN(C)Cc1ccccc1	T cruzi growth-1 97 | T cruzi growth-2 96 | T cruzi growth-3 inactive | 3T3 cytotox inconclusive | NIH3T3 tox 2 107
COc1ccc(CN(C)C[C@@H]2OCCCC[C@H](C)Oc3ccc(NC(=O)Nc4ccc(OC)cc4)cc3C(=O)N([C@H](C)CO)C[C@H]2C)cc1	none (no result: KDM4C inh, IDH1 mut inh)
C[C@@H]1CCCCO[C@@H](CN(C)Cc2ccc(C(F)(F)F)cc2)[C@@H](C)CN([C@@H](C)CO)C(=O)c2cc(NC(=O)Nc3ccc4c(c3)OCO4)ccc2O1	none
O=C(NCc1ccc(F)cc1)[C@@H]1[C@@H](CO)[C@@H]2Cn3c(cccc3=O)[C@H]1N2	T cruzi growth-1 inconclusive (no result: IDH1 mut inh) | T cruzi growth-2 inactive | T cruzi growth-3 inactive | 3T3 cytotox inactive | NIH3T3 tox 2 inactive
CO[C@H]1CN(C)C(=O)c2cc(NS(=O)(=O)c3cccc(F)c3)ccc2OC[C@H](C)N(Cc2cc(F)ccc2F)C[C@@H]1C	T cruzi growth-1 112 | T cruzi growth-2 105 | T cruzi growth-3 inactive | 3T3 cytotox inactive | NIH3T3 tox 2 inactive
C[C@@H]1CN([C@H](C)CO)S(=O)(=O)c2ccc(-c3cccc(C#N)c3)cc2O[C@@H]1CN(C)C(=O)c1ccc(F)cc1	T cruzi growth-1 101 | T cruzi growth-2 102 | T cruzi growth-3 inactive | 3T3 cytotox inconclusive | NIH3T3 tox 2 88
C[C@@H]1CN([C@H](C)CO)C(=O)c2cc(C#Cc3ccc(F)cc3)cnc2O[C@H]1CN(C)C(=O)Nc1ccc(F)cc1	none
O=C(C[C@@H]1CC[C@@H]2[C@H](COC[C@@H](O)CN2S(=O)(=O)c2ccccc2)O1)NCc1ccc(-c2ccccc2)cc1	Pf Dd2 inh -90, T cruzi growth-1 105 (no result: IDH1 mut inh) | T cruzi growth-2 105 | T cruzi growth-3 inactive | 3T3 cytotox inactive | NIH3T3 tox 2 inactive
C[C@H](CO)N1C[C@H](C)[C@H](CN(C)C(=O)Nc2ccc(F)cc2)Oc2c(NC(=O)c3ccc(-c4nccs4)cc3)cccc2C1=O	none (no result: IDH1 mut inh, Pf Dd2 inh, T cruzi growth-1)
